Bioassay records: PubChem, Broad Institute
Sampled rows, rich in hits. Any-hit rate of the full collection: about 1.3%.
RAD54 inh: inhibitors of human RAD54 branch migration, primary screen, biochemical, fluorescence, single point. DNA repair and recombination protein RAD54-like (Homo sapiens), Q92698. RAD54 Holliday junction branch migration, FAM/BHQ fluorescence. inhibition, % at 10.4 µM. actives 0.14% (n = 360,000). AID 602329, 2012;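 active = mean normalized replicate activity at least 40 and at least half of replicates scoring 40 or more; inconclusive = only one of the two criteria met; inactive = mean below 40 and under half of replicates reaching 40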;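 also: 0% = median of neutral control wells and 100% = median of positive control wells; inhibitors cause a drop in the FAM fluorescence signal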
RAD52 anneal inh: RAD52 DNA annealing inhibitors, primary screen, biochemical, FRET, single point, set 2; DNA repair protein RAD52 homolog (Homo sapiens), P43351; recombinant RAD52 DNA annealing, FRET fluorescence; inhibition, % at 18.7 µM; actives 0.46% (n = 360,000); AID 651710, 2012;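 active = every replicate showing at least 50% inhibition; inconclusive = mean inhibition at least 50% but not in every replicate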
S100A4 inh HTS: inhibitors of S100A4-myosin IIA peptide binding, primary screen, biochemical, fluorescence polarization, TAMRA-MyoIIA peptide; Protein S100-A4 (Homo sapiens), P26447; inhibition, % at 10.7 µM; actives 0.14% (n = 360,000);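 active = mean inhibition of at least 70% across replicates, with every replicate also reaching that level; inconclusive = mean inhibition reaches 70% but some replicates fall short; inactive = mean inhibition below 70%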
Target sequence (P26447 whole entry, looked up): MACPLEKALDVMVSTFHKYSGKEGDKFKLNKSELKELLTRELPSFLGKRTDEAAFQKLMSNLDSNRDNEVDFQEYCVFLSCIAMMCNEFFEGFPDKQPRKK
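Compound dosing: one dose per compound; test system: human S100A4 monomer with TAMRA-labelled myosin IIA peptide; probe or stimulus: TAMRA-labelled myosin IIA heavy-chain peptide probe, 5 nM; medium: HEPES buffer with Ca2+, pH 7.2; schedule: 5 min incubation before reading; benchmarks: neutral control DMSO, positive control TFP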
CASP6 VEID inh: human caspase-6 inhibitors, primary screen, biochemical, VEID-R110 fluorescence, single point, set 2; purified caspase-6, Z-VEID-R110 cleavage fluorescence; inhibition, % at 12.5 µM; actives 0.53% (n = 350,000); AID 686996, 2013;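 active = mean inhibition across replicates at least about 35%, with every replicate also reaching that limit, limit read from the data; inconclusive = only one of the two criteria met; inactive = neither criterion met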;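 also: 0% = median of neutral control wells and 100% = no fluorescence left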
XiGFP reactiv: activators of inactive X chromosome reactivation, primary screen, imaging, XiGFP fibroblasts, GFP high-content imaging, set 2; actives 0.055% (n = 360,000); AID 743238, 2013; XiGFP mouse fibroblasts, % GFP-positive cells imaging, 3 d; cells co-treated with 5-aza-dC sensitizer; scaled so ellipticine positive control = 100%; activation, % at 7.58 µM;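 active = mean normalized replicate activation at least 10% and every replicate at or above 10%; inconclusive = only one of the two criteria met; inactive = mean below 10% and not all replicates reach 10%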;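 also: 0% = median of on-plate neutral control wells and 100% = ellipticine 6 µM median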
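Assay system – SV40-immortalized XiGFP fibroblast cells, line 68-5-11 · Buffer or medium – DMEM supplemented with 5-aza-dC as sensitizing agent · Dosing – one concentration, pinned · Benchmarks – positive control ellipticine, 6 µM final · Times – 3 days compound exposure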
MLL AF4-AF9 inh: inhibitors of AF4 peptide binding to AF9, primary screen, biochemical, AlphaScreen, biotin-AF4 peptide, FLAG-AF9, single point; inhibition, % at 10 µM; actives 0.47% (n = 350,000);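 active = every replicate reaching a set inhibition limit, whatever the replicate mean, cut at about 25% in these data; inconclusive = mean inhibition reaches that limit but some replicates miss it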;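 also: 0% = plate neutral control median and 100% = total signal loss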
Target sequence (P42568 whole entry, looked up): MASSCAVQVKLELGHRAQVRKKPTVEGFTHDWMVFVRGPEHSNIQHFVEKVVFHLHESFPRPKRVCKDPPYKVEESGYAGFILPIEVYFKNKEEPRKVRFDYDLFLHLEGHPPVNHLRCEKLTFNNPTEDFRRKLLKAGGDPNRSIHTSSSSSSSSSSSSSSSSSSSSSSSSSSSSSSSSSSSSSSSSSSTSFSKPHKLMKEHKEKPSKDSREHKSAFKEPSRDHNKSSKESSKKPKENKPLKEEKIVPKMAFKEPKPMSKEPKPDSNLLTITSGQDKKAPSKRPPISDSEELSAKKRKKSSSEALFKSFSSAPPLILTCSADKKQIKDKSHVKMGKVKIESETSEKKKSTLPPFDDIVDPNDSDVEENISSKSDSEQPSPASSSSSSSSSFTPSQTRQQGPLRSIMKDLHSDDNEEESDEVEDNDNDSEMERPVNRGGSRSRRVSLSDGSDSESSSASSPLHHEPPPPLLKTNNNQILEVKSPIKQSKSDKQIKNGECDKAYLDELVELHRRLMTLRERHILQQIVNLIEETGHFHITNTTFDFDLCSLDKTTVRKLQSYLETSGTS
AlphaScreen intf: AlphaScreen signal interference counter-screen, dose response, artefact control, biochemical, cherry-picked samples, luminescence; shares compounds with MLL AF4-AF9 inh; AC50, µM (titrated, usually from 12 µM), inactives show at the highest dose activity change, negative = inhibition; actives 45% (n = 530); cut-off not given, nearly all actives have AC50 up to about 14 µM
An asterisk follows results filed as active; ? = inconclusive; . = no result shown.

SMILES	RAD54 inh	RAD52 anneal inh	S100A4 inh HTS	CASP6 VEID inh	XiGFP reactiv	MLL AF4-AF9 inh	AlphaScreen intf
Cc1cc(=O)[nH]c(SCC(=O)NCc2ccco2)n1	-1	.	.	.	.	.	.
C[C@H](NC(=O)C[C@@H]1C=C[C@@H](NC(=O)C2CCC2)[C@H](CO)O1)c1ccccc1	4	22	0	-3	0	-10	.
C[C@H](CO)N1C[C@H](C)[C@@H](CN(C)C(=O)c2cccnc2)Oc2ncc(-c3ccc(C#N)cc3)cc2C1=O	-2	-9	14	.	-1	-2	.
Cc1ccc(S(=O)(=O)N(C)C[C@@H]2Oc3ccc(NC(=O)NC4CCCCC4)cc3CC(=O)N([C@@H](C)CO)C[C@@H]2C)cc1	30	14	-1	-2	-1	2	.
CN(C)CC(=O)Nc1ccc2c(c1)[C@@H]1C[C@@H](CC(=O)NCc3ccccc3F)O[C@H](CO)[C@@H]1O2	-5	.	.	.	0	.	.
CN(C)c1ccc(NC(=S)NC23CC4CC(CC(C4)C2)C3)cc1	6	-14	-5	10	0	44*	-29%
c1ccc2[nH]c(CCCCc3nc4ccccc4[nH]3)nc2c1	-5	-19	-4	-2	0	-3	.
CC(C)C#Cc1ccc([C@@H]2[C@@H](CO)N(C(=O)CN(C)C)[C@H]2C#N)cc1	-2	-34	0	-5	0	1	.
C[C@@H]1CN([C@H](C)CO)C(=O)c2cc(NC(=O)NC3CCCCC3)ccc2O[C@@H](C)CCCCO[C@@H]1CN(C)C(=O)Nc1ccccc1	-8	30	-9	0	0	-1	.
C[C@@H]1CN([C@H](C)CO)C(=O)Cc2cc(N(C)C)ccc2O[C@H]1CN(C)Cc1ccc(Oc2ccccc2)cc1	-6	35	4	0	0	43*	-40%
CN(CCc1ccccc1)C(=O)c1ccc(NC(=O)Cc2ccc(NC(=O)C3CCN(C(=O)C4CCCC4)CC3)cc2)cc1	9	-9	3	3	0	33*	2%
COc1ccc2ccccc2c1-c1sc(Nc2ccccc2)n[n+]1-c1ccc(F)cc1	-2	33	-1	4	0	43*	-27%
COc1cccc(CNC(=O)C[C@H]2C=C[C@H](NC(=O)C3CC3)[C@@H](CO)O2)c1	4	-10	-13	-2	-1	-1	.
COCCCNCC(O)COc1cccc2[nH]c(C)cc12 (stereo not given)	.	27	-1	-78	0	52*	-22%
C(=C1c2ccccc2-c2ccccc21)c1ccccn1	3	-6	-59	-4	0	19	-31%
CCc1cccc(NC(=O)CCCCCC2NC(=O)NC2C)c1 (stereo not given)	.	-9	-2	-3	0	95*	0.29µM*
CN(C)c1cc(NC(=O)CNC(C)(C)CC(C)(C)C)c2ccccc2n1	.	17	-1	-11	0	-5	.
COc1ccccc1N1CCN(C(=S)Nc2ccc3nc(N4CCOCC4)cc(C)c3c2)CC1	.	.	.	.	0	.	.
COc1nc(Nc2cccc(F)c2)nc(OC)n1	0	-5	-10	1	0	-4	.
CC(C)NC(=O)Nc1cccc2c1O[C@H](CN(C)C)[C@H](C)CN(C)C2=O	.	.	.	.	0	.	.
CN(C)c1cc2c3ccccc3n(C)c2cc1N	0	9	-2	-2	0	28*	-23%
CCn1c(C)c(C(C)=O)c(N2CCN(c3ccc(OC)cc3)CC2)nc1=S	.	36	-18	22	0	32*	-24%
Cn1ccc2c(-c3cccnc3)cc3c(c21)C1CCC3O1 (stereo not given)	2	-10	3	3	0	0	.
Cc1noc(C)c1NC(=O)Nc1ccc2c(c1)C(=O)N([C@H](C)CO)C[C@@H](C)[C@@H](CN(C)C(=O)Nc1ccccc1)OCCCC[C@@H](C)O2	-4	2	-8	1	0	-1	.
Cc1ccc(S(=O)(=O)NC(=O)Nc2ccc(N(C)C)cc2)cc1	8	4	11	27	0	35*	-28%
SMILES	RAD54 inh	RAD52 anneal inh	S100A4 inh HTS	CASP6 VEID inh	XiGFP reactiv	MLL AF4-AF9 inh	AlphaScreen intf
C[C@@H]1CN(C)C(=O)c2cccc(N(C)C)c2O[C@H]1CN(C)C(=O)OC(C)(C)C	.	.	.	.	0	.	.
C[C@H]1CCCCO[C@@H](CN(C)Cc2ccc(C(F)(F)F)cc2)[C@@H](C)CN([C@@H](C)CO)C(=O)c2cc(NC(=O)Cc3ccccc3)ccc2O1	0	.	.	.	0	.	.
C[C@H](CO)N1C[C@H](C)[C@@H](CN(C)CC2CCCC2)Oc2ncc(C#Cc3ccccn3)cc2C1=O	.	.	.	.	-1	.	.
Fc1ccc(-[n+]2nc(Nc3ccccc3)sc2-c2c(Cl)cccc2Cl)cc1	2	3	-2	21	0	34*	-27%
Cc1oc(-c2cccc3ccccc23)nc1CN1CCN(c2ncnc3ccccc23)CC1	.	-29	2	0	0	22	-10%
Cc1noc(C)c1NC(=O)N(C)C[C@H]1Oc2ccc(NS(=O)(=O)c3ccc(F)cc3)cc2CC(=O)N([C@H](C)CO)C[C@@H]1C	.	.	.	.	0	.	.
CN1C(=O)c2cc(NC(=O)Cc3cccs3)ccc2OC[C@@H]2O[C@@H](CC(=O)N[C@H]3CCN(Cc4ccccc4)C3)CC[C@H]21	1	30	5	-5	0	5	.
C[C@@H]1CN([C@H](C)CO)C(=O)c2cc(NC(=O)CCC(F)(F)F)ccc2O[C@@H](C)CCCCO[C@H]1CN(C)C(=O)C1CCCCC1	3	-4	0	-1	0	-1	.
COc1ccc(S(=O)(=O)/N=C2\C=C(Nc3ccc(O)cc3)C(=O)c3ccccc32)cc1	2	4	0	78*	1	41*	2.7µM*
CCOC(=O)C1CCCN(C2=C(NS(=O)(=O)c3ccc(Br)cc3)C(=O)c3ccccc3C2=O)C1 (stereo not given)	1	7	-2	.	0	52*	-20%
COc1ccc(NC(=O)Nc2ccc3c(c2)CC(=O)N([C@@H](C)CO)C[C@@H](C)[C@H](CN(C)S(=O)(=O)c2ccc(C)cc2)O3)cc1	.	26	-7	2	0	2	.
